PMC3677027 (The Biochemical journal, 2012)
Entries after “also recorded” stand apart in the source; their conditions may differ. Ends that are not written are not given here.

Experiments:
EphA4 AP = EphA4 AP (Homo sapiens, UniProt P54764); experiment: ELISA inhibition of EphA4 AP binding to immobilized ephrin-A5 Fc; conditions: for IC50 value relative to unmodified KYL (in words): KYL alanine scan, ELISA, 0.05 nM EphA4 AP, ephrin-A5 Fc immobilized
In short: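 Peptides (purity ≥85%) were made as 10 mM DMSO stocks and tested at varied concentrations. Each was incubated for 3 h with 0.05 nM EphA4 AP in protein A wells precoated with 1 µg/ml ephrin-A5 Fc. Bound AP was quantified with p-nitrophenyl phosphate substrate in SEAP buffer, read as absorbance at 405 nm, and inhibition was computed from that signal.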

[1] = Peptide stability in mouse serum; assay type: in vitro ADME; conditions: 37°C, ELISA read-out of residual antagonistic activity
In short: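 Peptide at 100, 200 or 500 µM (depending on peptide) was held in mouse serum at 37 °C and sampled over time. Samples were diluted 1:20 into protein A wells carrying 1 µg/ml ephrin-A5 Fc, with 0.05 nM EphA4 AP, for 30 min at 4 °C. Bound AP was read as OD405 and normalised: peptide-free serum = 0, unincubated peptide = 1.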

I131A EphA4 AP mutant = I131A EphA4 AP mutant (Homo sapiens, UniProt P54764, I159A); experiment: ELISA binding to immobilized ephrin-A5 Fc
In short: (§1)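 Wild-type and mutant human EphA4 ephrin-binding domain–AP fusions were secreted from transfected HEK293T cells into Opti-MEM, and the medium was concentrated about 50-fold. Protein amount was estimated from AP activity. Ephrin-A5 Fc was captured at 0.5 µg/ml on protein A wells (1 h, RT, TBS/0.01% Tween 20), then EphA4 AP was added for 1 h. Bound AP was read with pNPP in SEAP buffer (pH 9.8) at OD405, minus Fc-only wells.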

R134A EphA4 AP mutant = R134A EphA4 AP mutant (Homo sapiens, UniProt P54764, R162A); experiment: ELISA binding to immobilized ephrin-A5 Fc
In short: as §1

S30A EphA4 AP mutant = S30A EphA4 AP mutant (Homo sapiens, UniProt P54764, S58A); experiment: ELISA binding to immobilized ephrin-A5 Fc
In short: as §1

D123A EphA4 AP mutant = D123A EphA4 AP mutant (Homo sapiens, UniProt P54764, D151A); experiment: ELISA binding to immobilized ephrin-A5 Fc
In short: as §1

D33A EphA4 AP mutant = D33A EphA4 AP mutant (Homo sapiens, UniProt P54764, D61A); experiment: ELISA binding to immobilized ephrin-A5 Fc
In short: as §1

M136A EphA4 AP mutant = M136A EphA4 AP mutant (Homo sapiens, UniProt P54764, M164A); experiment: ELISA binding to immobilized ephrin-A5 Fc
In short: as §1

T41A EphA4 AP mutant = T41A EphA4 AP mutant (Homo sapiens, UniProt P54764, T69A); experiment: ELISA binding to immobilized ephrin-A5 Fc
In short: as §1

V129A EphA4 AP mutant = V129A EphA4 AP mutant (Homo sapiens, UniProt P54764, V157A); experiment: ELISA binding to immobilized ephrin-A5 Fc
In short: as §1

Q43A EphA4 AP mutant = Q43A EphA4 AP mutant (Homo sapiens, UniProt P54764, Q71A); experiment: ELISA binding to immobilized ephrin-A5 Fc
In short: as §1

G132V EphA4 AP mutant = G132V EphA4 AP mutant (Homo sapiens, UniProt P54764, G160V); experiment: ELISA binding to immobilized ephrin-A5 Fc
In short: as §1

F126A EphA4 AP mutant = F126A EphA4 AP mutant (Homo sapiens, UniProt P54764, F154A); experiment: ELISA binding to immobilized ephrin-A5 Fc
In short: as §1

M32A EphA4 AP mutant = M32A EphA4 AP mutant (Homo sapiens, UniProt P54764, M60A); experiment: ELISA binding to immobilized ephrin-A5 Fc
In short: as §1

T76A EphA4 AP mutant = T76A EphA4 AP mutant (Homo sapiens, UniProt P54764, T104A); experiment: ELISA binding to immobilized ephrin-A5 Fc
In short: as §1

A165S EphA4 AP mutant = A165S EphA4 AP mutant (Homo sapiens, UniProt P54764, A193S); experiment: ELISA binding to immobilized ephrin-A5 Fc
In short: as §1

I39A EphA4 AP mutant = I39A EphA4 AP mutant (Homo sapiens, UniProt P54764, I67A); experiment: ELISA binding to immobilized ephrin-A5 Fc
In short: as §1

I31A EphA4 AP mutant = I31A EphA4 AP mutant (Homo sapiens, UniProt P54764, I59A); experiment: ELISA binding to immobilized ephrin-A5 Fc
In short: as §1

[2] = target: EphA4 ephrin-binding domain (residues 29-209) (human, UniProt P54764-1 29-209); experiment: ITC
EphA4 Fc = EphA4 Fc (UniProt Q03137 20-547); experiment: ELISA
[3] = read-out: inhibition of EphA4 AP binding to ephrin-A5 Fc

Chain of EphA4 AP (P54764 30-209 limits assumed): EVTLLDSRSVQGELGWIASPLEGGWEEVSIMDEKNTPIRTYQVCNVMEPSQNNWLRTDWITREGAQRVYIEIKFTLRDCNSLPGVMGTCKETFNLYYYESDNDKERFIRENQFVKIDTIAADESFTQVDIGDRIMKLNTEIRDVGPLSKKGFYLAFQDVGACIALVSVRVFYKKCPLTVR
Chain of T41A EphA4 AP mutant (P54764 30-209 T69A): as the sequence (P54764 30-209 limits assumed) above, with T40A counted along it
Chain of EphA4 ephrin-binding domain (residues 29-209) (P54764 29-209): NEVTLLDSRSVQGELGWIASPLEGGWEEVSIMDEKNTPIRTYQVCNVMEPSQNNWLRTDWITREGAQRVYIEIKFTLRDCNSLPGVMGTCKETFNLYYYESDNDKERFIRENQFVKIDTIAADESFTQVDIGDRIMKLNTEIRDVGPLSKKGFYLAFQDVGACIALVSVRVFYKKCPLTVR
Chain of M136A EphA4 AP mutant (P54764 30-209 M164A): as the sequence (P54764 30-209 limits assumed) above, with M135A counted along it
Chain of I31A EphA4 AP mutant (P54764 30-209 I59A): as the sequence (P54764 30-209 limits assumed) above, with I30A counted along it
Chain of D33A EphA4 AP mutant (P54764 30-209 D61A): as the sequence (P54764 30-209 limits assumed) above, with D32A counted along it
Chain of G132V EphA4 AP mutant (P54764 30-209 G160V): as the sequence (P54764 30-209 limits assumed) above, with G131V counted along it
Chain of Q43A EphA4 AP mutant (P54764 30-209 Q71A): as the sequence (P54764 30-209 limits assumed) above, with Q42A counted along it
Chain of T76A EphA4 AP mutant (P54764 30-209 T104A): as the sequence (P54764 30-209 limits assumed) above, with T75A counted along it
Chain of S30A EphA4 AP mutant (P54764 30-209 S58A): as the sequence (P54764 30-209 limits assumed) above, with S29A counted along it
Chain of A165S EphA4 AP mutant (P54764 30-209 A193S): as the sequence (P54764 30-209 limits assumed) above, with A164S counted along it
Chain of M32A EphA4 AP mutant (P54764 30-209 M60A): as the sequence (P54764 30-209 limits assumed) above, with M31A counted along it
Chain of D123A EphA4 AP mutant (P54764 30-209 D151A): as the sequence (P54764 30-209 limits assumed) above, with D122A counted along it
Chain of V129A EphA4 AP mutant (P54764 30-209 V157A): as the sequence (P54764 30-209 limits assumed) above, with V128A counted along it
Chain of I131A EphA4 AP mutant (P54764 30-209 I159A): as the sequence (P54764 30-209 limits assumed) above, with I130A counted along it
Chain of R134A EphA4 AP mutant (P54764 30-209 R162A): as the sequence (P54764 30-209 limits assumed) above, with R133A counted along it
Chain of F126A EphA4 AP mutant (P54764 30-209 F154A): as the sequence (P54764 30-209 limits assumed) above, with F125A counted along it
Chain of I39A EphA4 AP mutant (P54764 30-209 I67A): as the sequence (P54764 30-209 limits assumed) above, with I38A counted along it
Chain of EphA4 Fc (Q03137 20-547): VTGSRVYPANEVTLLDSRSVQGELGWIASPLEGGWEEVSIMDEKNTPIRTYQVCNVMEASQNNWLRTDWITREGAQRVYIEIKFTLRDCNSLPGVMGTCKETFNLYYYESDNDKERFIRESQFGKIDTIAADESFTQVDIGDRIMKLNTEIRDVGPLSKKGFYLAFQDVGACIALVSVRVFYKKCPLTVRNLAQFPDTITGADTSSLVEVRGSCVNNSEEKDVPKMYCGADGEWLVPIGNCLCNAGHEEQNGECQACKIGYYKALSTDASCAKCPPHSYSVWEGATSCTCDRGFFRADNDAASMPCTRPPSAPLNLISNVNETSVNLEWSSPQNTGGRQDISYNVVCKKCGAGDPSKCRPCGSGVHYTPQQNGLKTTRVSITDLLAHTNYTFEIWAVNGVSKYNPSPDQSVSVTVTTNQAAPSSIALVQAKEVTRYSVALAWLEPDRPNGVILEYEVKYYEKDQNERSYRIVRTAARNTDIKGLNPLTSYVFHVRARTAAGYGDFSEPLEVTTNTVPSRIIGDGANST

KYLPYWPVLASL [KYL-Ala10]
IC50 value relative to unmodified KYL (in words) (EphA4 AP): comparable to that of unmodified KYL

KYLPYWPVLSAL [KYL-Ala11]
IC50 value relative to unmodified KYL (in words) (EphA4 AP): comparable to that of unmodified KYL

KYLPYWPVLSSL [KYL]
inhibition at 5 µM (EphA4 AP; [3]): ~80%

VTMEAINLAFPG [VTM]
relative stability in mouse serum (in words) [1]: more stable than KYL and APY | inhibition at 25 µM (EphA4 AP; [3]): ~80%

B1: ephrin-A5: natural ephrin ligand of EphA4, used as Fc fusion (R&D Systems) (protein)
chain: QDPGSKAVADRYAVYWNSSNPRFQRGDYHIDVCINDYLDVFCPHYEDSVPEDKTERYVLYMVNFDGYSACDHTSKGFKRWECNRPHSPNGPLKFSEKFQLFTPFSLGFEFRPGREYFYISSAIPDNGRRSCLKLKVFVRPTNSCMKTIGVHDRVFDVNDKVENSLEPADDTVHESAEPSRGEN
modifications: left off: Fc, end not stated, kept
effect of mutation on ephrin-A5 binding (in words) (I131A EphA4 AP mutant): severely impair | effect of mutation on ephrin-A5 binding (in words) (R134A EphA4 AP mutant): severely impair | effect of mutation on ephrin-A5 binding (in words) (S30A EphA4 AP mutant): do not substantially affect | effect of mutation on ephrin-A5 binding (in words) (D123A EphA4 AP mutant): also affect ephrin-A5 binding | effect of mutation on ephrin-A5 binding (in words) (D33A EphA4 AP mutant): also affect ephrin-A5 binding | effect of mutation on ephrin-A5 binding (in words) (M136A EphA4 AP mutant): also affect ephrin-A5 binding | effect of mutation on ephrin-A5 binding (in words) (T41A EphA4 AP mutant): do not substantially affect; also recorded: does not affect ephrin-A5 binding | effect of mutation on ephrin-A5 binding (in words) (V129A EphA4 AP mutant): do not substantially affect | effect of mutation on ephrin-A5 binding (in words) (Q43A EphA4 AP mutant): also affect ephrin-A5 binding | effect of mutation on ephrin-A5 binding (in words) (G132V EphA4 AP mutant): do not substantially affect | effect of mutation on ephrin-A5 binding (in words) (F126A EphA4 AP mutant): severely impair | effect of mutation on ephrin-A5 binding (in words) (M32A EphA4 AP mutant): also affect ephrin-A5 binding | effect of mutation on ephrin-A5 binding (in words) (T76A EphA4 AP mutant): severely impair | effect of mutation on ephrin-A5 binding (in words) (A165S EphA4 AP mutant): also affect ephrin-A5 binding | effect of mutation on ephrin-A5 binding (in words) (I39A EphA4 AP mutant): do not substantially affect | effect of mutation on ephrin-A5 binding (in words) (I31A EphA4 AP mutant): also affect ephrin-A5 binding

KYLPYWPVLSSL [KYL peptide]
Kd [2]: 0.85 ± 0.15 µM

VTMEAINLAFPG [VTM peptide]
Kd [2]: 4.7 ± 0.1 µM

VTMEAINLAFPA [VTM-Ala12]
fold reduction of inhibitory potency against unmodified VTM (EphA4 Fc): < 2 fold
